Experimental data published in paper PMC2887059 (Journal of Medicinal Chemistry, 2010).

Columns and labels:
murine B-lymphocytes = assay: Anti-IgM-stimulated proliferation of murine B-lymphocytes; type: cell-based; conditions: Mus musculus, read-out: IC50, proliferation of B-lymphocytes
[1] = system: NF-κB reporter gene activation (other pathways); assay: NF-κB reporter gene activation by agonists of other NF-κB activation pathways; type: cell-based
PKC-θ = conditions: concentrations up to 8 μM; cited from earlier work
[2] = In vivo dose-exposure profiling, single ip dose in male mice; conditions: 50 mg/kg ip, t = 3 h
[3] = Plasma stability, human plasma; type: in vitro ADME; conditions: human plasma/PBS; compound at 40 μM, 3 h
[4] = system: IL-2 production by Jurkat T-cells; assay: IL-2 production by Jurkat T-cells; type: cell-based; conditions: Homo sapiens, read-out: IC50, production of IL-2
Summary of the method: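 Jurkat T cells were stimulated either with CD3/CD28 or with PMA/ionomycin in the presence of test compound. IL-2 production was measured and an IC50 derived.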

[5] = Plasma protein binding, human plasma; type: in vitro ADME
[6] = system: NF-κB activation induced by TNF-α; assay: NF-κB activation through TNF-α stimulation; type: cell-based
Raf = assay: KINOMEscan; type: binding; conditions: 10 μM
[7] = Metabolic stability in human hepatic microsomes; type: in vitro ADME; conditions: 1 h
IKK-β = conditions: concentrations up to 8 μM; cited from earlier work
[8] = Plasma protein binding, mouse plasma; type: in vitro ADME
[9] = system: 92 targets (cloned human or rodent receptors, ion channels, and transporters); assay: NIMH-PDSP receptor, ion channel and transporter panel; type: binding; conditions: of 92 targets screened, 10 μM
[10] = Metabolic stability in mouse hepatic microsomes; type: in vitro ADME; conditions: 1 h
JAK2 = JAK2 (Homo sapiens, UniProt O60674); assay: KINOMEscan; type: binding; conditions: 10 μM
Sequence of JAK2 (O60674 whole entry): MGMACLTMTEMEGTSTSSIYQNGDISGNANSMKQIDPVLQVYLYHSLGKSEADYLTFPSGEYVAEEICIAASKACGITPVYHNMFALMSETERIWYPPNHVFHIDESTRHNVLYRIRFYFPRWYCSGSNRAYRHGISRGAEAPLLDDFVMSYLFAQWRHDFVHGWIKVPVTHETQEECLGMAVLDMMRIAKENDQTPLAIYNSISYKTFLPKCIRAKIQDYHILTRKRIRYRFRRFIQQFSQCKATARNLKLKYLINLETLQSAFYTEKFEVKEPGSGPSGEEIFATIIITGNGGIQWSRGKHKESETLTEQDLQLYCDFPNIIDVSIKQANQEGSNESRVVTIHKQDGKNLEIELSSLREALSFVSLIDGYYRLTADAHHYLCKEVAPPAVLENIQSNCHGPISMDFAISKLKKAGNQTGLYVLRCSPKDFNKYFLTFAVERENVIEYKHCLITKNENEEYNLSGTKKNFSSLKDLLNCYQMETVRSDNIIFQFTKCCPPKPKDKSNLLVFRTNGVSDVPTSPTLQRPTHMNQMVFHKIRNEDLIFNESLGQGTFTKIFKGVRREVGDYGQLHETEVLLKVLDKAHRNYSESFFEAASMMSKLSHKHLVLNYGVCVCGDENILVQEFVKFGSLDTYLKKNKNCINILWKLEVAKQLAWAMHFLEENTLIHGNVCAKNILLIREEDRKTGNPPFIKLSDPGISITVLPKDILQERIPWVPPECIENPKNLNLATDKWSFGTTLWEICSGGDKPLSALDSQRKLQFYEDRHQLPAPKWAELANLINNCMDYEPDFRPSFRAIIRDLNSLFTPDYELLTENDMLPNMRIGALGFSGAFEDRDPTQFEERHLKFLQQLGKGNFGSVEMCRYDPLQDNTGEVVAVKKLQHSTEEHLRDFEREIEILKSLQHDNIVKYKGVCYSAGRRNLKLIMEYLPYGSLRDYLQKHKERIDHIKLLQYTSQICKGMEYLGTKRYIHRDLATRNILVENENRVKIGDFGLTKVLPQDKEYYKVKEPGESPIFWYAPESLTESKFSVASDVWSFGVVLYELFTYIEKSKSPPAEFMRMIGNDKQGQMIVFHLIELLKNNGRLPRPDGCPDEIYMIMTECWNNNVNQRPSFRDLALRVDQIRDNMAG

PKC-β = conditions: concentrations up to 8 μM; cited from earlier work
[11] = Plasma stability, mouse plasma; type: in vitro ADME; conditions: mouse plasma/PBS; compound at 40 μM, 3 h
[12] = system: IL-8 production in HEK293 cells; assay: IL-8 production induced by PKC activators in HEK293 cells; type: cell-based; conditions: Homo sapiens, HEK293, read-out: IC50, IL-8 production
TLK1 = biological target: T1, TLK1 (Homo sapiens, UniProt Q9UKI8); assay: KINOMEscan; type: binding; conditions: 10 μM
T1 sequence (Q9UKI8 1-766): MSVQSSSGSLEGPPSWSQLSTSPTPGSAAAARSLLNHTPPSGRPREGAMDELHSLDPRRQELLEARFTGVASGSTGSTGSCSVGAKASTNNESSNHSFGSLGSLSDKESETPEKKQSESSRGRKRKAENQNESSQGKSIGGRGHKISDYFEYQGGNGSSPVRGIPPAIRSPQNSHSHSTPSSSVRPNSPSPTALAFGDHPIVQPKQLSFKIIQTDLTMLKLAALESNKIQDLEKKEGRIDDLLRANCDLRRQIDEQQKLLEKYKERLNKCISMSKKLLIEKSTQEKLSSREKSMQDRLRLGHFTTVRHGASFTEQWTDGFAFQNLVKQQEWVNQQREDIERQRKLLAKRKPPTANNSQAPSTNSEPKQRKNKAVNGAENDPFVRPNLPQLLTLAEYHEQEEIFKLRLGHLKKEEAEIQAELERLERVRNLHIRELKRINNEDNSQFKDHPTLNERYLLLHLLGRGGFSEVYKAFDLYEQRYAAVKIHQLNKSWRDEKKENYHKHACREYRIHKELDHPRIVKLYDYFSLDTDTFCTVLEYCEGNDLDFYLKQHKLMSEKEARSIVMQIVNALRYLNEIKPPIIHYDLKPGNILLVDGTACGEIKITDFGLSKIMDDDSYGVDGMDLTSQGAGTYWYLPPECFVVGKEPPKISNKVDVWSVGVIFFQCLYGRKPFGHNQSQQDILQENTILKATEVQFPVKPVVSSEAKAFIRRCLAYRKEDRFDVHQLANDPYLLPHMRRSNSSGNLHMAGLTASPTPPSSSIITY

353 protein kinases = assay: KINOMEscan broad kinome screen; type: binding; conditions: of 353 protein kinases surveyed, 10 μM
[13] = system: NF-κB activation (HEK293-NF-κB-Luc cells, PMA/ionomycin); type: cell-based, human; conditions: HEK293 NF-κB-luciferase reporter; for fold drop in activity relative to 1a: versus 1a

SMILES: Cc1cc2nc(NCCCO)n(CC(=O)c3cc(C(C)(C)C)c(O)c(C(C)(C)C)c3)c2cc1C [Compound 1a, 1-(3,5-di-tert-butyl-4-hydroxyphenyl)-2-(2-((3-hydroxypropyl)amino)-5,6-dimethyl-1H-benzo[d]imidazol-1-yl)ethanone]
- IC50 (murine B-lymphocytes): ~2 µM
- inhibition of NF-κB reporter gene activation by agonists of the other NF-κB activation pathways [1]: failing to inhibit
- suppression of PKC-θ (PKC-θ): failed to suppress
- observed tolerability of the cohort [2]: clear signs of morbidity
- plasma stability (% remaining) human [3]: 100/100 % remaining
- IC50 [4]: < 5 µM
- plasma protein binding (% bound) human 1 μM ([5]; 1 μM): 99.9 % bound
- plasma protein binding (% bound) human 10 μM ([5]; 10 μM): 99.8 % bound
- inhibition of NF-κB activation through TNF-α stimulation [6]: did not inhibit
- % inhibition of Raf (Raf): 57 % inhibition
- microsome stability (% remaining) human 1 μM ([7]; 1 μM): 26 % remaining
- microsome stability (% remaining) human 10 μM ([7]; 10 μM): 55 % remaining
- suppression of IKK-β (IKK-β): failed to suppress
- plasma protein binding (% bound) mouse 1 μM ([8]; 1 μM): 99.8 % bound
- plasma protein binding (% bound) mouse 10 μM ([8]; 10 μM): 99.9 % bound
- number of targets with greater than 50% inhibition [9]: eight
- microsome stability (% remaining) mouse 1 μM ([10]; 1 μM): 0.5 % remaining
- microsome stability (% remaining) mouse 10 μM ([10]; 10 μM): 19 % remaining
- % inhibition of JAK2 (JAK2): 53 % inhibition
- suppression of PKC-β (PKC-β): failed to suppress
- plasma stability (% remaining) mouse [11]: 100/100 % remaining
- IC50 [12]: < 0.1 µM
- % inhibition of TLK1 (TLK1): 70 % inhibition
- number of kinases inhibited by more than 50% (353 protein kinases): three

SMILES: CC(C)(C)c1cc(C(=O)Cn2c(NCCCO)nc3cc(Br)ccc32)cc(C(C)(C)C)c1O [Compound 1b]
- fold drop in activity relative to 1a [13]: 40−80 fold

SMILES: CC(C)(C)c1cc(C(=O)Cn2c(NCCCO)nc3cc([N+](=O)[O-])ccc32)cc(C(C)(C)C)c1O [Compound 1e]
- fold drop in activity relative to 1a [13]: 20 fold

SMILES: Cc1cc2nc(N3CCC(O)CC3)n(CC(=O)c3cc(C(C)(C)C)c(O)c(C(C)(C)C)c3)c2cc1C [Compound 1k]
- NF-κB inhibitory activity (in words) [13]: abolish activity

SMILES: Cc1cc2nc(NCCCO)n(CC(=O)c3cc(C(C)(C)C)cc(C(C)(C)C)c3)c2cc1C [Compound 1l]
- NF-κB inhibitory activity (in words) [13]: retained complete activity

SMILES: Cc1cc2nc(NCCCO)n(CC(=O)c3cccc(C(C)(C)C)c3)c2cc1C [Compound 1m]
- NF-κB inhibitory activity (in words) [13]: completely inactive

SMILES: Cc1cc2nc(NCCCO)n(CC(=O)c3cccc(OC(C)(C)C)c3)c2cc1C [Compound 1n]
- NF-κB inhibitory activity (in words) [13]: completely inactive

SMILES: Cc1cc2nc(NCCCN=[N+]=[N-])n(CC(=O)c3cc(C(C)(C)C)c(O)c(C(C)(C)C)c3)c2cc1C [Compound 1o]
- fold drop in activity relative to 1a [13]: ≤ 6 fold

SMILES: C#CCCCCC(=O)OCCCNc1nc2cc(C)c(C)cc2n1CC(=O)c1cc(C(C)(C)C)c(O)c(C(C)(C)C)c1 [Compound 1p]
- fold drop in activity relative to 1a [13]: ≤ 6 fold

SMILES: Cc1c(C(C)(C)C)cc(O)cc1C(C)(C)C [Compound 9, 3,5-Di-t-butyl-4-methylphenol, reference compound]
- NF-κB inhibitory activity (in words) [13]: inactive

SMILES: Cc1cc(Cc2cc(C)cc(C(C)(C)C)c2O)c(O)c(C(C)(C)C)c1 [Compound 10, 6,6′-methylenebis-(2-tert-butyl-4-methylphenol), reference compound]
- NF-κB inhibitory activity (in words) [13]: inactive

SMILES: CC(C)(C)c1cc(C(=O)Cn2c(NCCCO)nc3ccc(Br)cc32)cc(C(C)(C)C)c1O [Compound 17b]
- fold drop in activity relative to 1a [13]: 40−80 fold

SMILES: CC(C)(C)c1cc(C(=O)Cn2c(NCCCO)nc3ccc([N+](=O)[O-])cc32)cc(C(C)(C)C)c1O [Compound 17e]
- NF-κB inhibitory activity (in words) [13]: inactive

SMILES: Cc1cc2ncn(CC(=O)c3cc(C(C)(C)C)c(O)c(C(C)(C)C)c3)c2cc1C [Compound 18]
- NF-κB inhibitory activity (in words) [13]: significant loss of activity

SMILES: Cc1cc2[nH]c(=O)n(CC(=O)c3cc(C(C)(C)C)c(O)c(C(C)(C)C)c3)c2cc1C [Compound 19]
- NF-κB inhibitory activity (in words) [13]: essentially equipotent to 1a

SMILES: CN[C@@H]1C[C@H]2O[C@@](C)([C@@H]1OC)n1c3ccccc3c3c4c(c5c6ccccc6n2c5c31)C(=O)NC4 [staurosporine, reference compound]
- suppression of PKC-θ (PKC-θ): potent inhibition
- suppression of IKK-β (IKK-β): potent inhibition
